Measured values taken from ChEMBL document CHEMBL4351001, “2-Aminoimidazole-based antagonists of the 5-HT6 receptor - A new concept in aminergic GPCR ligand design” (Eur J Med Chem, 2019).

Key:
in vitro = settings: rat, microsomes
[1] = biological target: T1, Alpha-1A adrenergic receptor (Rattus norvegicus) (UniProt P43140); experiment: Displacement of [3H] prazosin from rat alpha 1A adrenergic receptor at 10^-6 M measured after 60 mins by scintillation counter method relative to control
T1 sequence (whole entry): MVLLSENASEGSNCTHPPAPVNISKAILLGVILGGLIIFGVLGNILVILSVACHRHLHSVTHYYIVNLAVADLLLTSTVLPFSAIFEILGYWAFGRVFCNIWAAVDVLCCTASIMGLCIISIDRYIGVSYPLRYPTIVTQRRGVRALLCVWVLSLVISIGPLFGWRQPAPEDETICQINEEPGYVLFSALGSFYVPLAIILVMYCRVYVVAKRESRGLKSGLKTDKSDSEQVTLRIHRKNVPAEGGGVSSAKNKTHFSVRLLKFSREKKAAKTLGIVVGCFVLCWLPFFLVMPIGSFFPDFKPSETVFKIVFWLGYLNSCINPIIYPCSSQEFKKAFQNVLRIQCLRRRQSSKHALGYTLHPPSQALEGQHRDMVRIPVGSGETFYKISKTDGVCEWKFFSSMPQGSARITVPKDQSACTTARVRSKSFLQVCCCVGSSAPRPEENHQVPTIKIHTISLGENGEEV

[2] = Solubility of compound in water; type: physicochemical; settings: water; read-out: solubility
D(2) dopamine receptor = D(2) dopamine receptor (Homo sapiens, UniProt P14416); experiment: Displacement of [3H]-methylspiperone from human D2 long receptor expressed in HEK293 cells measured after 1 hr by liquid scintillation counter method; type: cell-based
D(2) dopamine receptor, sequence (P14416 whole entry): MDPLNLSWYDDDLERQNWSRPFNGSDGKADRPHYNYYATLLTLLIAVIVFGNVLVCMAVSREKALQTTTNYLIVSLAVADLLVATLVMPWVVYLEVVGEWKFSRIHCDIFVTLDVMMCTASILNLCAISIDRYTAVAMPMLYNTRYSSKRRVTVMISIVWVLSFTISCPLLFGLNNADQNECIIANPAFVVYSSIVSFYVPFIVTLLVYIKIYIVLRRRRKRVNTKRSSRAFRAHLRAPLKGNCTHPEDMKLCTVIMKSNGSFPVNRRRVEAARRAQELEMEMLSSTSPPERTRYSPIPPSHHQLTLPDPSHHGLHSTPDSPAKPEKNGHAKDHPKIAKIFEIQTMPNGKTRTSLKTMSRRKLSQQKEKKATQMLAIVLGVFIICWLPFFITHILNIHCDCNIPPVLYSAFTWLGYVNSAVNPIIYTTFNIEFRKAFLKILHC
Outline: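 HEK293 membranes stably expressing human D2L receptor, incubated 1 h at 37°C, then filtered and retained radioactivity counted; (+)-butaclamol 1 μM defines nonspecific binding. Tested in triplicate at 7–8 concentrations (10⁻¹¹–10⁻⁴ M); Ki via Cheng-Prusoff, averaged over at least two independent experiments.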

HepG2 [3] = experiment: Cytotoxicity against human HepG2 cells assessed as cell membrane damage measured after 24 hrs by Toxilight assay; type: cell-based; settings: HepG2, 24 h
Outline: (§1)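 HepG2 cells seeded at 2x10^4 per well in DMEM with 10% FBS, grown 24 h (37°C, 5% CO2), then exposed 24 h to 1, 10, 50 and 100 μM compound. Viability read with PrestoBlue (fluorescence); membrane damage by ToxiLight (luminescence).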

[4] = biological target: T2, 5-hydroxytryptamine receptor 2C (Homo sapiens) (UniProt P28335); experiment: Displacement of [3H]mesulergine from human recombinant 5HT2C serotonin receptor at 10^-6M incubated for 120 mins by scintillation counter method relative to control
T2 sequence (whole entry): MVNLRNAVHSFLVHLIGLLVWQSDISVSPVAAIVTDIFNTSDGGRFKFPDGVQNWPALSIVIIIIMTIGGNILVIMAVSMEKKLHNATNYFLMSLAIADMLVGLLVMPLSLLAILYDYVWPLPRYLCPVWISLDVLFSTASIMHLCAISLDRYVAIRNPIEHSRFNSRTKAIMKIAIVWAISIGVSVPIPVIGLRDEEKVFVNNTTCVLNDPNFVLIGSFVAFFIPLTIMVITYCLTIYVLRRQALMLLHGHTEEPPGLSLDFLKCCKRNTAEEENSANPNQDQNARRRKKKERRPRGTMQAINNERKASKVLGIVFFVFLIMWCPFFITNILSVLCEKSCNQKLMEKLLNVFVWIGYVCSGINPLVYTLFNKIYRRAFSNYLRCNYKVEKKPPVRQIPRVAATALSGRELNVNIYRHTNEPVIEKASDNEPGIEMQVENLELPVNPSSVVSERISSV

[5] = biological target: T2, 5-hydroxytryptamine receptor 2C (Homo sapiens); experiment: Agonist activity at human 5HT2C serotonin receptor at 10^-5 M relative to control
[6] = biological target: T3, 5-hydroxytryptamine receptor 1A (Homo sapiens, UniProt P08908); experiment: Displacement of [3H]-8-OH-DPAT from human 5HT1A receptor expressed in HEK293 cells incubated for 1 hr by liquid scintillation counter method; type: cell-based; settings: read-out: Ki
T3 sequence (P08908 whole entry): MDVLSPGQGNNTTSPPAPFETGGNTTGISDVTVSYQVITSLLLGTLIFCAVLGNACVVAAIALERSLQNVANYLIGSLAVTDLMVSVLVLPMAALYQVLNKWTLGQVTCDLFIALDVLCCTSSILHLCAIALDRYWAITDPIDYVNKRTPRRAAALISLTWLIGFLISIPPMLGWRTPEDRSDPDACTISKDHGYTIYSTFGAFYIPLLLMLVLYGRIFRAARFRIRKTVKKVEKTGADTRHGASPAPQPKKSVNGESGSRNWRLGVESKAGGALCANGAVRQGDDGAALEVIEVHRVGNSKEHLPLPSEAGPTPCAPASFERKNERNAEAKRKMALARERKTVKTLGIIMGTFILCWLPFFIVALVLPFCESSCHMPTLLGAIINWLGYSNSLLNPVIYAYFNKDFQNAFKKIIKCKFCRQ
Outline: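 HEK293 cells stably expressing human 5-HT1AR; membranes in 50 mM Tris–HCl, 0.1 mM EDTA, 4 mM MgCl2, 10 μM pargyline, 0.1% ascorbate; incubated 1 h at room temperature, then filtered. Nonspecific binding defined with 10 μM 5-HT.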

HepG2 [7] = experiment: Cytotoxicity against human HepG2 cells assessed as reduction in cell viability measured after 24 hrs by Prestoblue assay; type: cell-based; settings: HepG2, 24 h
Outline: as §1

SMILES: Cc1nc(N)[nH]c1-c1cn(S(=O)(=O)c2cccc3ccccc23)c2ccccc12.Cl
- microsomal CLint (in vitro): 60.3 µL/min/mg
- inhibition [1]: 10.7%
- solubility [2]: 1000 to 10000 µg/mL
- Ki (D(2) dopamine receptor): 1170 nM
- IC50 (HepG2 [3]): 18.4 µM
- inhibition [4]: 52.7%
- Activity [5]: 21.3%
- Ki [6]: > 10 µM
- IC50 (HepG2 [7]): 15.7 µM
